# Hits are enriched below; roughly 4.6% of the tested compounds scored in any of these assays.
# p47phox inh = blocks human p47phox regulatory protein of NADPH oxidases. P14598. p47phox/p22phox peptide binding, fluorescence polarization, 2 h. inhibition, % at 24.7 µM. 220,000 tested, 0.53% active. AID 1274;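 active means inhibition above about 30%, limit read from the data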
# Target sequence (P14598 whole entry, looked up): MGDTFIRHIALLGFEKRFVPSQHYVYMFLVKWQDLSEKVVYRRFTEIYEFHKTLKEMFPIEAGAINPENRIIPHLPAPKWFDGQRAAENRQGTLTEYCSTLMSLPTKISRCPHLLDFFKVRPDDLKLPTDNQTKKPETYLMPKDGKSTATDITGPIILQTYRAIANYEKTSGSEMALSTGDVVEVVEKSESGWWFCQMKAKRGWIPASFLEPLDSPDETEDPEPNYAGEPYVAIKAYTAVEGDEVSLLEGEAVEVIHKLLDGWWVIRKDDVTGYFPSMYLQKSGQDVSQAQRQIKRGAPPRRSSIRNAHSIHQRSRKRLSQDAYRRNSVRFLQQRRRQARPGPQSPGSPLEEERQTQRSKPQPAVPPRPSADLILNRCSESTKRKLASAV
# Hck-Nef inh = inhibitors of human Hck kinase activated by Nef; P08631; Recombinant Hck-YEEI plus Nef, Z-Lyte FRET kinase assay; inhibition, % at 20 µM; 220,000 tested, 0.68% active;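 active means Hck-Nef kinase inhibition above about 50%, limit read from the data; inactive means inhibition below that limit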
# Calb biofilm kill = mixtures killing C. albicans biofilm | C. albicans biofilm persisters + clotrimazole, fluorescence viability; primary screen in compound mixtures of four per well | 120,000 tested, 0.02% active | inhibition, % at 7.6 µM;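 active means inhibition above 30.3% in the primary screen of four-compound pools, then above 30% when the compound was retested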;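 further: compounds exposed to preformed 24 h biofilms for 48 h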
#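 Incubation: 24 h biofilm formation, then 48 h compound exposure, 37 °C | Material: C. albicans biofilms | Buffer or medium: RPMI/MOPS medium, pH 7.0 | Measured by: 2-h Alamar Blue fluorescence, 535/590 nm excitation/emission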
# WT yeast gro inh = growth inhibition of WT yeast, mitochondrial fusion screen; inhibition, % at 10 µM; mitochondrial fusion phenotypic screen, WT strain; 190,000 tested, 2.1% active; AID 1362; in the data active means inhibition above about 58%; tested in S. cerevisiae
# Arbovirus inh = antivirals against arbovirus infection; arbovirus infection cell-based antiviral screen; inhibition, % at 10 µM; 200,000 tested, 0.37% active; AID 1251; in the data active means inhibition above about 30%
# RAM inhibit = blocks the yeast RAM network; S. cerevisiae dse1pr::URA3 reporter, 5-FOA growth OD615, 2 d; analog-sensitive cbk1-as2 kinase mutant strain; inhibition, % at 50 µM; 190,000 tested, 1.8% active; AID 868;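 active means inhibition above a set limit, 3 SD over mean compound inhibition, cut at about 8.4% in these data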;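 further: inhibition rescues growth on 5-FOA so higher OD means more RAM inhibition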
# Numbers stand for hits; – = inactive; · = not tested or not shown; + = active, no number.
SMILES,p47phox inh,Hck-Nef inh,Calb biofilm kill,WT yeast gro inh,Arbovirus inh,RAM inhibit
Cc1cccc(-c2nnc3sc(-c4ccccc4C)nn23)c1,–,–,·,69,–,–
O=C(NCC1CCCO1)C(c1cccs1)N(Cc1cccs1)C(=O)c1ccc(-c2ccccc2)[nH]1 (stereo not given),–,–,–,–,–,8.4
Cc1ccc(C2CC(C(F)(F)F)n3nc(C(=O)Nc4c(C)n(C)n(-c5ccccc5)c4=O)cc3N2)cc1 (stereo not given),·,–,–,–,–,9.9
Cc1ccc(-n2c(C)cc(C3=NNC(=NC4CC4)SC3)c2C)cc1C,–,–,–,77.9,–,–
O=C(Nc1nc(-c2cccc(Br)c2)cs1)Oc1ccccc1,–,–,·,–,–,–
CCn1c(Cn2nnc(-c3ccccc3)n2)nnc1SCc1ccc(Cl)c(Cl)c1,–,–,·,78.8,–,–
Cc1cc(Nc2nc(Cl)c(Cl)cc2Cl)n(-c2ccccc2)n1,–,–,–,65,–,–
Cc1cc(C)c2ccc(=O)n(CC(=O)N/N=C/c3ccccc3Cl)c2n1,–,–,–,·,·,·
COc1cc2c(cc1NC(=O)CCCN1C(=O)CCC1=O)oc1ccccc12,–,–,·,–,–,–
CCCCCCCC(=O)NNC(=O)Cc1ccccc1,–,–,·,–,–,–
CCN(CC)S(=O)(=O)c1cccc(NC(=O)c2ccc(Br)cc2)c1,–,–,–,70,–,9.7
CN(Cc1ccccc1)S(=O)(=O)c1cn(C)cn1,–,–,–,·,·,·
Cc1cc(C)cc(Oc2coc3cc(OC(=O)c4cccnc4)ccc3c2=O)c1,–,–,–,–,–,–
O=C(CN1CCN(CC(=O)Nc2ccccc2F)CC1)Nc1ccc2c(c1)OCCO2,–,–,–,–,–,–
CNC(=O)c1ccccc1Sc1ccccc1C#N,–,–,–,–,–,–
COC(=O)c1c(NC(=O)CN2CCC3(O)CCCCC3C2c2ccccc2OC)sc(C)c1C (stereo not given),–,–,–,73,–,–
c1ccc(Cn2nnnc2C(c2cccnc2)N2CCN(c3ccccc3)CC2)cc1 (stereo not given),–,–,·,–,–,–
COc1ccc(-c2csc(Nc3ccc(S(=O)(=O)Nc4cc(C)on4)cc3)n2)cc1,–,–,–,–,30,–
CNC(=O)CCc1[nH]c2ccccc2c1Sc1ccccc1,34,–,–,–,–,–
CC(C)(C)c1ccc(OC(=O)c2ccc3nsnc3c2)cc1,–,–,·,73,–,–
CCOC(=O)N1CCc2c(sc3ncn(C)c(=O)c23)C1,–,–,–,·,·,·
Cc1ccc(NC(=O)O/N=C/c2c(C)nn(C(C)(C)C)c2C)cc1Cl,132,–,–,·,·,·
Cc1c(N(C(=O)Nc2ccccc2)C2=NCC(C)S2)c(=O)n(-c2ccccc2)n1C (stereo not given),–,–,·,82,–,–
CCCCOc1ccc(CSCCN=C(N)N)cc1,–,–,31,–,–,–
CCC(=O)Nc1cc(-c2cc3ccccc3oc2=O)ccc1OC,–,–,–,–,–,–
SMILES,p47phox inh,Hck-Nef inh,Calb biofilm kill,WT yeast gro inh,Arbovirus inh,RAM inhibit
CCN(CCO)c1ncnc2c1sc1nc(C(C)C)c3c(c12)CC(C)(C)OC3,–,–,·,–,–,–
O=C(N/C=N/OCc1ccc(Cl)cc1Cl)NOCc1ncc(C(F)(F)F)cc1Cl,–,–,·,69,–,–
O=C(COc1ccccc1)Nc1ccc(OC(F)(F)C(F)F)c(NC(=O)COc2ccccc2)c1,–,–,·,–,–,9.8
Cc1cnc(NC(=O)C(C)N2CCN(C)CC2)s1 (stereo not given),–,–,–,–,–,–
CCCc1cc(NCCCCO)n2c(nc3ccccc32)c1C#N,–,97,·,–,–,–
CCOC(=O)c1cc(C(=O)c2cccs2)n2ccc(C(C)=O)cc12,–,–,·,–,–,8.5
Oc1ccc(-c2nc3c4c(ncn3n2)-c2ccccc2CC42CCCC2)cc1,–,–,–,96,–,–
COc1ccc2nc(N3C(=O)CC(Cc4ccc(Cl)cc4)C3=O)sc2c1 (stereo not given),–,–,·,–,–,–
CC(=O)Nc1cccc(NC(=O)c2cc(-c3cccnc3)nc3ccc(Br)cc23)c1,–,–,·,–,–,–
COC(=O)c1sccc1-c1ccc(C(=O)Nc2cccc(Cl)c2)o1,–,–,·,–,–,9.8
COc1ccc(OC)c(-c2cc(C(=O)Nc3c(C)nn(Cc4ccc(Cl)cc4)c3C)no2)c1,–,–,·,–,–,–
Cc1sc2nc(C3CC3)nc(SCC(=O)N3CCc4ccccc4C3)c2c1C,–,–,·,–,–,–
O=C(NC1CS(=O)(=O)CC1NCc1ccco1)c1ccccc1 (stereo not given),–,–,·,–,–,–
O=C(Nc1ncccc1O)c1cccc(S(=O)(=O)N2CCc3ccccc32)c1,–,–,·,69,–,–
O=C1OC(c2ccco2)=N/C1=C\c1ccc(-c2cccc(C(F)(F)F)c2)o1,–,–,–,–,–,–
CCC(CO)[n+]1c(C)cc(/C=C2\Sc3ccccc3N2Cc2ccccc2)cc1C (stereo not given),–,–,34.5,58.5,–,–
CNC(=O)c1csc(-c2ccc(Cl)cc2)n1,–,–,–,–,–,–
CCn1c(=N)n(CC(=O)C23CC4CC(CC(C4)C2)C3)c2ccccc21,–,–,·,90,–,–
COC(=O)C1C(=O)c2c(C)noc2CC1(C)C (stereo not given),–,–,–,–,–,–
CCN(CC)Cc1c(O)ccc2c(-c3ccccc3)cc(=O)oc12,–,–,·,–,–,–
O=C(NCC1CCCO1)c1coc2nc3ccccc3nc12 (stereo not given),–,–,·,–,–,–
Cc1cccc(NC(=O)c2sc(C)nc2C)c1,–,–,–,–,–,–
O=C(Nc1cccc(Cl)c1)C1C2CCC3C(CCC21)C3(Cl)Cl (stereo not given),–,–,–,80.4,–,–
CCCc1nc(Nc2nc3ccccc3o2)nc(C)c1C(=O)OCC,–,–,·,–,–,11
CC(C)C(c1nnnn1C1CCCC1)N1CCN(C(=O)c2ccco2)CC1 (stereo not given),–,–,·,–,–,–
SMILES,p47phox inh,Hck-Nef inh,Calb biofilm kill,WT yeast gro inh,Arbovirus inh,RAM inhibit
CCOc1ccc(C2C=C(c3ccc(C)cc3)Nc3ncnn32)cc1 (stereo not given),–,–,·,–,32,–
COc1ccc(N/C=C/C(=O)c2sc(-c3ccccc3)nc2C)cc1,–,–,·,–,–,9.5
Cc1ccc2nc(N3CCOCC3)c3nncn3c2c1,–,–,–,–,–,–
COC(=O)/C(=C\c1ccc2c(c1)c1ccccc1n2C)NC(=O)c1ccccc1,–,–,–,–,–,8.6
O=C(CNc1cccc2ccccc12)N/N=C/c1ccc(C(=O)O)cc1,–,–,–,–,–,10.5
COc1ccccc1N1CCN(C(=O)c2cccc3c(=O)c(C)c(-c4ccccc4)oc23)CC1,–,–,–,–,–,–
O=C1OC(c2cccs2)=N/C1=C\c1ccc(-c2ccccc2Cl)o1,81.2,–,·,–,–,–
